# Calls of active or inactive are those of the source. The rule behind the calls is not given here.
# What was measured:
# [1] = biological target: T1, NAD-dependent protein deacetylase sirtuin-2 (Homo sapiens) (UniProt Q8IXJ6); experiment: Inhibition of human SIRT2 assessed as enzyme activity using Fluor-de-Lys as substrate at 1 mM by fluorometry; design: scale not given: the % may be the effect or the level left
# T1 sequence (whole entry): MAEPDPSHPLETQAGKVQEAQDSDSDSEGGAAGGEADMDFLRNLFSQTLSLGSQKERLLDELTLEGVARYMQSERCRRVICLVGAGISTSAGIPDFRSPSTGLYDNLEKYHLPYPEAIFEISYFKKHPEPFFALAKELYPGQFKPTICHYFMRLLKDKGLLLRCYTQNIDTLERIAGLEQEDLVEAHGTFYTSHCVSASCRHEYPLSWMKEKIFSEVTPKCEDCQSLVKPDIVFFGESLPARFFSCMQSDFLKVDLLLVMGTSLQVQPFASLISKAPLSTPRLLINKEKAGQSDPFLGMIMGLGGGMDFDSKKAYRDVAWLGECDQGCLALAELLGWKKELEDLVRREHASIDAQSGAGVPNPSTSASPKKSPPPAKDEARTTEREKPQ
# How it was run: (§1)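 Commercial Fluor-de-Lys kit, substrate human p53 379–382 peptide (Arg-His-Lys-Lys(Ac)). Human Sirt1 or Sirt2 was incubated with substrate, NAD+ and compound at 1 mM, also tested at 100 µM. Fluorescence scales with Lys382 deacetylation. Activity is expressed relative to control, mean ± S.E.M. of 3–4 replicates.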
# [2] = biological target: T1, NAD-dependent protein deacetylase sirtuin-2 (Homo sapiens); experiment: Inhibition of human SIRT2 assessed as enzyme activity using Fluor-de-Lys as substrate at 100 uM by fluorometry; how it was run: as §1
# [3] = biological target: T2, NAD-dependent protein deacetylase sirtuin-1 (Homo sapiens) (UniProt Q96EB6); experiment: Inhibition of human SIRT1 assessed as enzyme activity using Fluor-de-Lys as substrate at 100 uM by fluorometry; how it was run: as §1
# T2 sequence (whole entry): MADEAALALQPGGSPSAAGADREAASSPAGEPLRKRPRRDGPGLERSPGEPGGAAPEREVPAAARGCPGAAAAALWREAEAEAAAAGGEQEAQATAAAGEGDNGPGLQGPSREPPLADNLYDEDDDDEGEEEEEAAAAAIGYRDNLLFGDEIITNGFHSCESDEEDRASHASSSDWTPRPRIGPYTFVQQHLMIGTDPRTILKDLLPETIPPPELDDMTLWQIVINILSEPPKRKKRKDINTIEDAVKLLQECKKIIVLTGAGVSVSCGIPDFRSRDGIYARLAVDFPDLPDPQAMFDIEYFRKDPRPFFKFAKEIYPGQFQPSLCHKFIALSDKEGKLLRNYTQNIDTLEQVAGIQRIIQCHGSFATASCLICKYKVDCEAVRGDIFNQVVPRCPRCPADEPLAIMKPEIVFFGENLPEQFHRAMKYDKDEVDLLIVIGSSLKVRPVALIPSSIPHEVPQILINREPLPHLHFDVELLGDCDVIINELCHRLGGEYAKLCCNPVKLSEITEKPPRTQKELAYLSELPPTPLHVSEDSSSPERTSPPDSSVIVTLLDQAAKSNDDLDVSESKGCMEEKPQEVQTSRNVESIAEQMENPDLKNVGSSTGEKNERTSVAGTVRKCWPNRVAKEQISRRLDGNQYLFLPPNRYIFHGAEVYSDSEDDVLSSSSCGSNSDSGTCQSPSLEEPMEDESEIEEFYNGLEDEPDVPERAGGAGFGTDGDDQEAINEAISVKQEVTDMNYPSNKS
# [4] = biological target: T2, NAD-dependent protein deacetylase sirtuin-1 (Homo sapiens); experiment: Inhibition of human SIRT1 assessed as enzyme activity using Fluor-de-Lys as substrate at 1 mM by fluorometry; design: scale not given: the % may be the effect or the level left; how it was run: as §1
# [5] = Cytotoxicity against human SK-MEL-28 cells assessed as cell survival at 100 uM after 48 hrs; type: cell-based; details: read-out: Survival
# How it was run: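 SK-MEL-28 cells grown in DMEM with 10% foetal bovine serum, 2 mM L-glutamine, penicillin and streptomycin. Cells plated and grown 48 h with or without compound at 100 µM. On the test day, cells washed in Locke's solution (134 mM NaCl, 5 mM KCl, 4 mM NaHCO3, 10 mM HEPES pH 7.6, CaCl2, 1 mM MgCl2, 5 mM sucrose), then incubated 90 min at 37 °C. Survival expressed as percent of control.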
# SK-MEL-28 [6] = experiment: Effect on ATP level in human SK-MEL-28 cells maintained in medium containing GF and glucose at 100 uM after 24 hrs by luciferase-based assay; type: functional, cell-based
# How it was run: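 SK-MEL-28 cells in DMEM with 10% FBS, grown 24 h in 96-well plates in regular medium (growth factors, glucose), with or without compound at 100 µM. Antimycin served as positive control. Cellular ATP was released with a somatic cell releasing reagent and read by luciferase/luciferin bioluminescence. Mean ± S.E.M. of 10–14 replicates from 3 separate experiments.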
# SK-MEL-28 [7] = experiment: Reduction in ATP level in human SK-MEL-28 cells at 100 uM maintained in Locke's solution after 24 hrs by luciferase-based assay in absence of GF and glucose; type: functional, cell-based
# How it was run: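 SK-MEL-28 cells were grown 24 h in Locke's saline lacking glucose and serum, with or without 100 µM compound; antimycin was the positive control. Cellular ATP was released with a somatic-cell releasing reagent, then luciferase/luciferin assay mix was added and bioluminescence read. Mean ± S.E.M. of 10–14 replicates from 3 separate experiments.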
SMILES,Activity [1],inhibition [2],inhibition [3],Activity [4],"viability at 48 h, 100 µM [5]",Activity (SK-MEL-28 [6]),Activity (SK-MEL-28 [7])
c1cncc(-c2c[nH]nn2)c1,,,,,69%,,
O=C1NCc2ncccc21,111%,inactive,inactive,88%,,,
Cc1ncccc1C(N)=O,107%,inactive,inactive,101%,,,
O=C1NCCc2ccncc21,136%,inactive,inactive,125%,,,
O=C1NCc2ccncc21,145%,inactive,inactive,117%,,,
c1cncc(-n2ccnn2)c1,100%,inactive,inactive,97%,,,
O=C1NCCc2ncccc21,115%,inactive,inactive,86%,,,
Cc1ccc(C(=O)Nc2ccc(S(=O)(=O)O)c3cc(S(=O)(=O)O)cc(S(=O)(=O)O)c23)cc1NC(=O)c1cccc(NC(=O)Nc2cccc(C(=O)Nc3cc(C(=O)Nc4ccc(S(=O)(=O)O)c5cc(S(=O)(=O)O)cc(S(=O)(=O)O)c45)ccc3C)c2)c1,20%,,,18%,,,

# Continued, in another order:
Activity [1],inhibition [2],inhibition [3],Activity [4],SMILES,"viability at 48 h, 100 µM [5]",Activity (SK-MEL-28 [6]),Activity (SK-MEL-28 [7])
110%,inactive,inactive,105%,Cc1ccncc1C(N)=O,,,
115%,inactive,inactive,108%,NS(=O)(=O)c1cccnc1,,,
71%,,,,NC(=O)c1cccnc1,,inactive,Active
109%,inactive,inactive,99%,NC(=O)/C=C/c1cccnc1,,,
